# Columns and labels:
# Lung [1] = assay: Drug uptake in ICR mouse lung at 370 kBq/100 ul, iv at 2 mins by gamma-counting analysis; type: ADME, organism-based; settings: in vivo
# Procedure, shortened: (§1)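 Male ICR mice (5 weeks, about 20 g) got 18F tracer in saline (370 KBq per 100 μL) via tail vein; n = 5 per time point, killed at 2, 10, 30, 60 min. Organs weighed and γ-counted; percent dose per gram wet tissue from comparison with diluted injectate aliquots.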
# [2] = Displacement of [125I]-IMPY from amyloid beta (1 to 42) fibrils after 2 hrs by gamma-counting analysis
# Procedure, shortened: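 Competition binding with aggregated Aβ1-42 fibrils and [125I]IMPY (60000−100000 cpm/100 μL) in 0.05% BSA (1 mL total); inhibitors 10⁻⁴−10^−8.5 M in ethanol. Incubated 37 °C for 2 h, then GF/B vacuum filtration with PBS (0.02 M, pH 7.4) washes and γ counting. Three repeats; IC50 converted to Ki by Cheng−Prusoff.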
# Stomach [3] = assay: Drug uptake in ICR mouse stomach assessed per organ at 370 kBq/100 ul, iv at 30 mins by gamma-counting analysis; type: ADME, organism-based; settings: in vivo, 0.5 h
# Procedure, shortened: (§2)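 Male ICR mice (5 weeks, about 20 g) got 18F tracer in saline (370 KBq per 100 μL) via tail vein; n = 5 per time point, killed at 2, 10, 30, 60 min. Organs removed and γ-counted against diluted injectate; expressed as % injected dose per organ.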
# Blood [4] = assay: Drug uptake in ICR mouse blood at 370 kBq/100 ul, iv at 60 mins by gamma-counting analysis; type: ADME, organism-based; settings: in vivo, 1 h; procedure, shortened: as §1
# Intestine [5] = assay: Drug uptake in ICR mouse intestine assessed per organ at 370 kBq/100 ul, iv at 2 mins by gamma-counting analysis; type: ADME, organism-based; settings: in vivo; procedure, shortened: as §2
# Heart [6] = assay: Drug uptake in ICR mouse heart at 370 kBq/100 ul, iv at 10 mins by gamma-counting analysis; type: ADME, organism-based; settings: in vivo; procedure, shortened: as §1
# Spleen [7] = assay: Drug uptake in ICR mouse spleen at 370 kBq/100 ul, iv at 10 mins by gamma-counting analysis; type: ADME, organism-based; settings: in vivo; procedure, shortened: as §1
# Blood [8] = assay: Drug uptake in ICR mouse blood at 370 kBq/100 ul, iv at 30 mins by gamma-counting analysis; type: ADME, organism-based; settings: in vivo, 0.5 h; procedure, shortened: as §1
# Bone [9] = assay: Drug uptake in ICR mouse bone at 370 kBq/100 ul, iv at 60 mins by gamma-counting analysis; type: ADME, organism-based, Bone element; settings: in vivo, 1 h; procedure, shortened: as §1
# Kidney [10] = assay: Drug uptake in ICR mouse kidney at 370 kBq/100 ul, iv at 30 mins by gamma-counting analysis; type: ADME, organism-based; settings: in vivo, 0.5 h; procedure, shortened: as §1
# Brain [11] = assay: Drug uptake in ICR mouse brain at 370 kBq/100 ul, iv at 10 mins by gamma-counting analysis; type: ADME, organism-based; settings: in vivo; procedure, shortened: as §1
# Lung [12] = assay: Drug uptake in ICR mouse lung at 370 kBq/100 ul, iv at 30 mins by gamma-counting analysis; type: ADME, organism-based; settings: in vivo, 0.5 h; procedure, shortened: as §1
# Heart [13] = assay: Drug uptake in ICR mouse heart at 370 kBq/100 ul, iv at 2 mins by gamma-counting analysis; type: ADME, organism-based; settings: in vivo; procedure, shortened: as §1
# Blood [14] = assay: Drug uptake in ICR mouse blood at 370 kBq/100 ul, iv at 2 mins by gamma-counting analysis; type: ADME, organism-based; settings: in vivo; procedure, shortened: as §1
# Spleen [15] = assay: Drug uptake in ICR mouse spleen at 370 kBq/100 ul, iv at 30 mins by gamma-counting analysis; type: ADME, organism-based; settings: in vivo, 0.5 h; procedure, shortened: as §1
# Intestine [16] = assay: Drug uptake in ICR mouse intestine assessed per organ at 370 kBq/100 ul, iv at 30 mins by gamma-counting analysis; type: ADME, organism-based; settings: in vivo, 0.5 h; procedure, shortened: as §2
# Blood [17] = assay: Drug uptake in ICR mouse blood at 370 kBq/100 ul, iv at 10 mins by gamma-counting analysis; type: ADME, organism-based; settings: in vivo; procedure, shortened: as §1
# Brain [18] = assay: Drug uptake in ICR mouse brain at 370 kBq/100 ul, iv at 30 mins by gamma-counting analysis; type: ADME, organism-based; settings: in vivo, 0.5 h; procedure, shortened: as §1
# Brain [19] = assay: Drug uptake in ICR mouse brain at 370 kBq/100 ul, iv at 2 mins by gamma-counting analysis; type: ADME, organism-based; settings: in vivo; procedure, shortened: as §1
# Liver [20] = assay: Drug uptake in ICR mouse liver at 370 kBq/100 ul, iv at 2 mins by gamma-counting analysis; type: ADME, organism-based; settings: in vivo; procedure, shortened: as §1
# Kidney [21] = assay: Drug uptake in ICR mouse kidney at 370 kBq/100 ul, iv at 60 mins by gamma-counting analysis; type: ADME, organism-based; settings: in vivo, 1 h; procedure, shortened: as §1
# Brain [22] = assay: Ratio of drug uptake in brain at 2 mins to drug uptake in brain at 60 mins in ICR mouse at 370 KBq/100 ul, iv; type: ADME, organism-based; settings: in vivo
# Procedure, shortened: (§3)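 Normal male ICR mice (5 weeks, about 20 g) received the ¹⁸F tracer in saline (370 KBq per 100 μL) by tail-vein injection. Groups of n = 5 were killed at 2, 10, 30 and 60 min. Organs were removed, weighed and γ-counted against diluted aliquots of the injectate, giving % dose per gram. Stomach and intestine were expressed per organ. The brain ratio is 2 min/60 min uptake. Values are mean ± SD.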
# Lung [23] = assay: Drug uptake in ICR mouse lung at 370 kBq/100 ul, iv at 60 mins by gamma-counting analysis; type: ADME, organism-based; settings: in vivo, 1 h; procedure, shortened: as §1
# Heart [24] = assay: Drug uptake in ICR mouse heart at 370 kBq/100 ul, iv at 30 mins by gamma-counting analysis; type: ADME, organism-based; settings: in vivo, 0.5 h; procedure, shortened: as §1
# Liver [25] = assay: Drug uptake in ICR mouse liver at 370 kBq/100 ul, iv at 30 mins by gamma-counting analysis; type: ADME, organism-based; settings: in vivo, 0.5 h; procedure, shortened: as §1
# Stomach [26] = assay: Drug uptake in ICR mouse stomach assessed per organ at 370 kBq/100 ul, iv at 60 mins by gamma-counting analysis; type: ADME, organism-based; settings: in vivo, 1 h; procedure, shortened: as §3
# Lung [27] = assay: Drug uptake in ICR mouse lung at 370 kBq/100 ul, iv at 10 mins by gamma-counting analysis; type: ADME, organism-based; settings: in vivo; procedure, shortened: as §1
# Brain [28] = assay: Drug uptake in ICR mouse brain at 370 kBq/100 ul, iv at 60 mins by gamma-counting analysis; type: ADME, organism-based; settings: in vivo, 1 h; procedure, shortened: as §1
# Bone [29] = assay: Drug uptake in ICR mouse bone at 370 kBq/100 ul, iv at 10 mins by gamma-counting analysis; type: ADME, organism-based, Bone element; settings: in vivo; procedure, shortened: as §1
# [30] = n-Octanol-PBS buffer partition coefficient, log D of the compound at 1.5 MBq after 3 mins at pH 7.4; type: physicochemical
# Procedure, shortened: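 The tracer was partitioned between n-octanol and PBS by vortexing for 3 min at room temperature, then centrifuged for 5 min at 3000 rpm. Samples of the octanol (50 μL) and aqueous (500 μL) layers were counted. log D is the log of the octanol/PBS counts-per-gram ratio. The octanol layer was repartitioned until values were consistent. Measured in triplicate and repeated three times.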
# Liver [31] = assay: Drug uptake in ICR mouse liver at 370 kBq/100 ul, iv at 10 mins by gamma-counting analysis; type: ADME, organism-based; settings: in vivo; procedure, shortened: as §1
# Kidney [32] = assay: Drug uptake in ICR mouse kidney at 370 kBq/100 ul, iv at 10 mins by gamma-counting analysis; type: ADME, organism-based; settings: in vivo; procedure, shortened: as §1
# Stomach [33] = assay: Drug uptake in ICR mouse stomach assessed per organ at 370 kBq/100 ul, iv at 2 mins by gamma-counting analysis; type: ADME, organism-based; settings: in vivo; procedure, shortened: as §2
# Liver [34] = assay: Drug uptake in ICR mouse liver at 370 kBq/100 ul, iv at 60 mins by gamma-counting analysis; type: ADME, organism-based; settings: in vivo, 1 h; procedure, shortened: as §1
# Stomach [35] = assay: Drug uptake in ICR mouse stomach assessed per organ at 370 kBq/100 ul, iv at 10 mins by gamma-counting analysis; type: ADME, organism-based; settings: in vivo; procedure, shortened: as §2
# Brain [36] = assay: Drug uptake in wild type C57BL6 mouse brain at 370 KBq/100 ul after 1 hr by autoradiographic analysis; type: ADME, tissue-based; settings: in vitro
# Procedure, shortened: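 Paraffin brain sections from 12-month-old male control C57BL6 mice were deparaffinized through xylene and graded ethanol, then held in PBS (0.2 M, pH 7.4) for 30 min. They were incubated with the ¹⁸F tracer (370 KBq per 100 μL) for 1 h at room temperature. Sections were washed in 40% EtOH, rinsed with water for 1 min, dried, and exposed to a phosphor plate for 2 h. The same sections were then stained with thioflavin S.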
# Intestine [37] = assay: Drug uptake in ICR mouse intestine assessed per organ at 370 kBq/100 ul, iv at 10 mins by gamma-counting analysis; type: ADME, organism-based; settings: in vivo; procedure, shortened: as §2
# Bone [38] = assay: Drug uptake in ICR mouse bone at 370 kBq/100 ul, iv at 30 mins by gamma-counting analysis; type: ADME, organism-based, Bone element; settings: in vivo, 0.5 h; procedure, shortened: as §1
# Heart [39] = assay: Drug uptake in ICR mouse heart at 370 kBq/100 ul, iv at 60 mins by gamma-counting analysis; type: ADME, organism-based; settings: in vivo, 1 h; procedure, shortened: as §1
# Bone [40] = assay: Drug uptake in ICR mouse bone at 370 kBq/100 ul, iv at 2 mins by gamma-counting analysis; type: ADME, organism-based, Bone element; settings: in vivo; procedure, shortened: as §1
# Spleen [41] = assay: Drug uptake in ICR mouse spleen at 370 kBq/100 ul, iv at 2 mins by gamma-counting analysis; type: ADME, organism-based; settings: in vivo; procedure, shortened: as §1
# Kidney [42] = assay: Drug uptake in ICR mouse kidney at 370 kBq/100 ul, iv at 2 mins by gamma-counting analysis; type: ADME, organism-based; settings: in vivo; procedure, shortened: as §1
# Spleen [43] = assay: Drug uptake in ICR mouse spleen at 370 kBq/100 ul, iv at 60 mins by gamma-counting analysis; type: ADME, organism-based; settings: in vivo, 1 h; procedure, shortened: as §1
# Intestine [44] = assay: Drug uptake in ICR mouse intestine assessed per organ at 370 kBq/100 ul, iv at 60 mins by gamma-counting analysis; type: ADME, organism-based; settings: in vivo, 1 h; procedure, shortened: as §2
compound,measurement,setting,value
CN(C)c1ccc(-c2nc3cc(OCCOCCOCC[18F])ccc3o2)cn1,Drug uptake,Lung [1],3.03 % ID/g
same,Ki,[2],9.9 nM
same,Drug uptake,Stomach [3],9.26 %ID
same,Drug uptake,Blood [4],2.87 % ID/g
same,Drug uptake,Intestine [5],8.13 %ID
same,Drug uptake,Heart [6],3.51 % ID/g
same,Drug uptake,Spleen [7],2.69 % ID/g
same,Drug uptake,Blood [8],2.74 % ID/g
same,Drug uptake,Bone [9],6.39 % ID/g
same,Drug uptake,Kidney [10],4.2 % ID/g
same,Drug uptake,Brain [11],1.97 % ID/g
same,Drug uptake,Lung [12],2.64 % ID/g
same,Drug uptake,Heart [13],5.24 % ID/g
same,Drug uptake,Blood [14],5.47 % ID/g
same,Drug uptake,Spleen [15],2.41 % ID/g
same,Drug uptake,Intestine [16],28.15 %ID
same,Drug uptake,Blood [17],3.05 % ID/g
same,Drug uptake,Brain [18],1.85 % ID/g
same,Drug uptake,Brain [19],3.79 % ID/g
same,Drug uptake,Liver [20],13.25 % ID/g
same,Drug uptake,Kidney [21],3.21 % ID/g
same,Ratio,Brain [22],2.08
same,Drug uptake,Lung [23],1.87 % ID/g
same,Drug uptake,Heart [24],2.97 % ID/g
same,Drug uptake,Liver [25],7.24 % ID/g
same,Drug uptake,Stomach [26],6.45 %ID
same,Drug uptake,Lung [27],2.34 % ID/g
same,Drug uptake,Brain [28],1.82 % ID/g
same,Drug uptake,Bone [29],2.7 % ID/g
same,logD at 0.05 h,[30],3.26
same,Drug uptake,Liver [31],5.41 % ID/g
same,Drug uptake,Kidney [32],5.14 % ID/g
same,Drug uptake,Stomach [33],2.66 %ID
same,Drug uptake,Liver [34],3.46 % ID/g
same,Drug uptake,Stomach [35],5.1 %ID
same,Drug uptake,Brain [36],Not Active
same,Drug uptake,Intestine [37],14.45 %ID
same,Drug uptake,Bone [38],4.71 % ID/g
same,Drug uptake,Heart [39],2.73 % ID/g
same,Drug uptake,Bone [40],1.79 % ID/g
same,Drug uptake,Spleen [41],3 % ID/g
same,Drug uptake,Kidney [42],8.27 % ID/g
same,Drug uptake,Spleen [43],2.34 % ID/g
same,Drug uptake,Intestine [44],28.54 %ID

# Source: ChEMBL document CHEMBL2177098, “Synthesis and evaluation of novel ¹⁸F labeled 2-pyridinylbenzoxazole and 2-pyridinylbenzothiazole derivatives as ligands for positron emission tomography (PET) imaging of β-amyloid plaques” (J Med Chem, 2012)
